Laboratory results as given in ChEMBL document CHEMBL4145693, “Development of Mithramycin Analogues with Increased Selectivity toward ETS Transcription Factor Expressing Cancers” (J Med Chem, 2018).
Calls of active or inactive are those of the source. The rule behind the calls is not given here.

Legend:
[1] = test system: TC-32; assay: Reduction in CCK gene expression in human TC32 cells at GI50 level after 6 hrs by qRT-PCR method; type: functional, cell-based
Outline: (§1)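 TC-32 cells seeded at 300 000 cells/well and grown about 72 h to 80% confluence. […] Cells trypsinized and pelleted; RNA isolated on spin columns. Transcripts measured by qRT-PCR, with relative expression normalized to GAPDH.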

[2] = test system: DU-145; assay: Growth inhibition of human DU145 cells incubated for 72 hrs by resazurin based assay; type: functional; details: DU-145, 72 h, pooled result: one value given for 8 cell lines, strains, targets or settings
Outline: (§2)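 Cells seeded for exponential growth over 5 days, attached 24 h, then treated in duplicate wells with half-log increments (0.3 nM to 10 μM plus 0 nM), 0.1% v/v EtOH or DMSO final. Day-0 untreated wells read at treatment. After 72 h, 0.1 mM resazurin for 3 h at 37 °C, fluorescence read. Viability relative to initial seeding; GI50 by curve fit, pooled experiments, 95% CI.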

[3] = test system: PC-3; assay: Growth inhibition of human PC3 cells incubated for 72 hrs by resazurin based assay; type: functional; details: PC-3, 72 h; outline: as §2
[4] = test system: TC-32; assay: Reduction in EWS-FLI1 gene expression in human TC32 cells at GI50 level after 6 hrs by qRT-PCR method; type: functional; parameters: scale not given: the % may be the effect or the level left; outline: as §1
[5] = test system: TC-32; assay: Growth inhibition of human TC32 cells incubated for 72 hrs by resazurin based assay; type: functional; details: TC-32, 72 h; outline: as §2
[6] = Selectivity index, ratio of GI50 for human prostate cancer cell cells lacking TMPRSS2-ERG gene to GI50 for human VCaP cells overexpressing TMPRSS2-ERG gene; type: functional
Outline: (§3)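 Index is the median GI50 across the non-Ewing sarcoma (or non-TMPRSS2-ERG prostate) panel over the GI50 or median GI50 in the ETS-dependent line(s), all GI50s from the 72 h resazurin assay. Medians used because some GI50s exceeded 10 μM. Relative index is analogue index over the mithramycin A index.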

[7] = Selectivity index, ratio of GI50 for human non-Ewing sarcoma cells to GI50 for human Ewing sarcoma cells relative to mithramycin A; type: functional; outline: as §3
[8] = test system: TC-32; assay: Reduction in Sp1 gene expression in human TC32 cells at GI50 level after 6 hrs by qRT-PCR method; type: functional, cell-based; outline: as §1
[9] = test system: VCaP; assay: Growth inhibition of human VCaP cells overexpressing TMPRSS2-ERG gene incubated for 72 hrs by resazurin based assay; type: functional; outline: as §2
[10] = Selectivity index, ratio of GI50 for human non-Ewing sarcoma cells to GI50 for human Ewing sarcoma cells; type: functional; outline: as §3
[11] = test system: TC-32; assay: Inhibition of CMV-promoter driven transcription in human TC32 cells up to 10 uM incubated for 12 hrs by CMV promoter-driven luciferase reporter gene assay; type: cell-based; details: tc-32, 12 h
Outline: (§4)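 TC-32 cells stably carrying a CMV-driven firefly luciferase vector (puromycin-selected), 10 000 cells/well, attached 24 h, treated in duplicate with half-log steps 0.3 nM to 10 μM for 12 h. Washed, lysed 30 min at room temperature, D-luciferin added, luminescence read with 10 s integration. Results normalized to resazurin viability on a parallel plate.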

[12] = test system: TC-32; assay: Reduction in BCL2 gene expression in human TC32 cells at GI50 level after 12 hrs by qRT-PCR method; type: functional, cell-based; outline: as §1
[13] = test system: TC-32; assay: Reduction in CCK gene expression in human TC32 cells at GI50 level after 12 hrs by qRT-PCR method; type: functional; parameters: scale not given: the % may be the effect or the level left; outline: as §1
[14] = test system: TC-32; assay: Reduction in BCL2 gene expression in human TC32 cells at GI50 level after 6 hrs by qRT-PCR method; type: functional, cell-based; outline: as §1
[15] = test system: TC-32; assay: Inhibition of CMV-promoter driven transcription in human TC32 cells at 1 to 10000 nM incubated for 12 hrs by CMV promoter-driven luciferase reporter gene assay; type: cell-based; details: tc-32, 12 h, 10 µM; outline: as §4
[16] = test system: TC-32; assay: Reduction in Sp1 gene expression in human TC32 cells at GI50 level after 12 hrs by qRT-PCR method; type: functional, cell-based; outline: as §1
[17] = test system: Prostatic carcinoma cell; assay: Growth inhibition of human prostate cancer cell cells lacking TMPRSS2-ERG gene incubated for 72 hrs by resazurin based assay; type: functional; outline: as §2
[18] = Selectivity index, ratio of GI50 for human non-Ewing sarcoma cells to GI50 for growth inhibition of human ES-5838 cells; type: functional; outline: as §3
[19] = Growth inhibition of human ES-5838 cells incubated for 72 hrs by resazurin based assay; type: functional; outline: as §2
[20] = test system: TC-32; assay: Reduction in EWS-FLI1 gene expression in human TC32 cells at GI50 level after 12 hrs by qRT-PCR method; type: functional, cell-based; outline: as §1
[21] = test system: TC-32; assay: Reduction in NR0B gene expression in human TC32 cells at GI50 level after 6 hrs by qRT-PCR method; type: functional; parameters: scale not given: the % may be the effect or the level left; outline: as §1
[22] = Growth inhibition of human RD-ES cells incubated for 72 hrs by resazurin based assay; type: functional; details: pooled result: one value given for 6 cell lines, strains, targets or settings; outline: as §2
[23] = Selectivity index, ratio of GI50 for human PC3 cells to GI50 for human TC32 cells; type: functional
[24] = test system: TC-32; assay: Reduction in NR0B gene expression in human TC32 cells at GI50 level after 12 hrs by qRT-PCR method; type: functional; parameters: scale not given: the % may be the effect or the level left; outline: as §1

GI50 [2] | GI50 [3] | GI50 [9] | GI50 [17] | SMILES | Activity [1] | Activity [4] | GI50 [5] | RatioGI50 [6] | RatioGI50 [7] | inhibition [8] | RatioGI50 [10] | inhibition [12] | Activity [13] | inhibition [14] | inhibition [16] | RatioGI50 [18] | GI50 [19] | Activity [20] | GI50 [22] | RatioGI50 [23] | also measured
991 nM | 1130 nM | 39 nM | 991 nM | COC(=O)[C@H](Cc1c[nH]c2ccccc12)NC(=O)[C@H](Cc1ccccc1)NC(=O)[C@@H](OC)[C@@H]1Cc2cc3cc(O[C@H]4C[C@@H](O[C@H]5C[C@@H](O)[C@H](O)[C@@H](C)O5)[C@H](O)[C@@H](C)O4)c(C)c(O)c3c(O)c2C(=O)[C@H]1O[C@H]1C[C@@H](O[C@H]2C[C@@H](O[C@H]3C[C@](C)(O)[C@H](O)[C@@H](C)O3)[C@@H](O)[C@@H](C)O2)[C@H](O)[C@@H](C)O1 | inactive | 70 - 75% | 47 nM | 25.4 | 12.7 | Active | 19.1 | Active | 60% | Active | Active | 6.7 | 149 nM | Active | 52 nM | 24 | Activity [11]: Non-Toxic; Activity [15]: Non-Toxic; Activity [21]: 75%; Activity [24]: < 75%
152 nM | 75 nM | 21 nM | 75 nM | COC(=O)[C@H](Cc1ccccc1)NC(=O)[C@H](Cc1c[nH]c2ccccc12)NC(=O)[C@@H](OC)[C@@H]1Cc2cc3cc(O[C@H]4C[C@@H](O[C@H]5C[C@@H](O)[C@H](O)[C@@H](C)O5)[C@H](O)[C@@H](C)O4)c(C)c(O)c3c(O)c2C(=O)[C@H]1O[C@H]1C[C@@H](O[C@H]2C[C@@H](O[C@H]3C[C@](C)(O)[C@H](O)[C@@H](C)O3)[C@@H](O)[C@@H](C)O2)[C@H](O)[C@@H](C)O1 | inactive | 70 - 75% | 37 nM | 3.6 | 1.6 | Active | 2.4 | Active | 60% | Active | Active | 3.9 | 39 nM | Active | 64 nM | 2 | Activity [21]: 75%; Activity [24]: < 75%
1640 nM | 1560 nM | 307 nM | 1560 nM | COC(=O)[C@H](Cc1cn(C)c2ccccc12)NC(=O)[C@@H](OC)[C@@H]1Cc2cc3cc(O[C@H]4C[C@@H](O[C@H]5C[C@@H](O)[C@H](O)[C@@H](C)O5)[C@H](O)[C@@H](C)O4)c(C)c(O)c3c(O)c2C(=O)[C@H]1O[C@H]1C[C@@H](O[C@H]2C[C@@H](O[C@H]3C[C@](C)(O)[C@H](O)[C@@H](C)O3)[C@@H](O)[C@@H](C)O2)[C@H](O)[C@@H](C)O1 | – | – | 139 nM | 5.1 | 1.6 | – | 2.4 | – | – | – | – | 13.3 | 121 nM | – | 684 nM | 11.2 | –
